Results collected from several papers.
Protocols differ between the studies behind these lines.
Target: High affinity nerve growth factor receptor (NTRK1, Homo sapiens, UniProt P04629)

`COc1ccc2[nH]c3c4[nH]c5ccc(OC)cc5c4c4c(c3c2c1)C(=O)NC4=O` has a remaining binding of 40% (binding; competition with immobilised ligand; 1 µM).
`COc1ccc2oc(-c3ccc4nc(N)oc4c3)c/c(=N\c3ccccc3NC(=O)CCN)c2c1` has a remaining binding of 88% (binding; 1 µM).
`CO[C@@H]1[C@H](N(C)C(=O)c2ccccc2)C[C@H]2O[C@]1(C)n1c3ccccc3c3c4c(c5c6ccccc6n2c5c31)C(=O)NC4` has an inhibition of 98% (enzyme activity; inhibitor; 1 µM).
For `C[C@H]1CC[C@H](n2c3cnccc3c3cnc(Nc4ccc5c(n4)CCN(C(=O)CO)C5)nc32)CC1`, the remaining binding was 18% (cell-free assay; competition with immobilised ligand; 1 µM).
`CCCCC(=O)Nc1ccc(-c2ccc3ncn(CCC)c(=O)c3c2)cn1` gave a remaining binding of 99% (binding; competition with immobilised ligand; 0.5 µM).
`C=CC(=O)N1CCC([C@@H]2CCNc3c(C(N)=O)c(-c4ccc(Oc5ccccc5)cc4)nn32)CC1` has an inhibition of 47% (cell-free assay; 1 µM).
The remaining binding of `C1=C/COCc2cc(ccc2OCCN2CCCC2)Nc2nccc(n2)-c2cccc(c2)COC/1` is reported as 10% (binding; 0.1 µM).
The remaining binding of `CN(C)C(=O)c1cc2cnc(Nc3ccc(-c4ccc5c(=O)cc(N6CCOCC6)oc5c4)cc3)nc2n1C1CCCC1` is reported as 3.7% (binding; competition with immobilised ligand; 1 µM).
For `N#Cc1ccc(NC(=O)Nc2ccccc2)cc1`, the remaining binding was 55% (cell-free assay; competition with immobilised ligand; 25 µM).
